procasp7 counter: activates human procaspase-7, counter-screen for procaspase-3 activators. P55210. recombinant procaspase-7, Ac-DEVD-pNA absorbance 405 nm; D23A/D198A/D206A triple mutant, cannot self-cleave; scale: DMSO 0, 5 µM enzyme 100. activation, % at 8.5 µM. actives 0.093% (n = 330,000);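 active means percent activation above the screen-wide mean plus 3 SD, cut at about 25% in these data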
Target sequence (P55210 whole entry D23A/D198A/D206A): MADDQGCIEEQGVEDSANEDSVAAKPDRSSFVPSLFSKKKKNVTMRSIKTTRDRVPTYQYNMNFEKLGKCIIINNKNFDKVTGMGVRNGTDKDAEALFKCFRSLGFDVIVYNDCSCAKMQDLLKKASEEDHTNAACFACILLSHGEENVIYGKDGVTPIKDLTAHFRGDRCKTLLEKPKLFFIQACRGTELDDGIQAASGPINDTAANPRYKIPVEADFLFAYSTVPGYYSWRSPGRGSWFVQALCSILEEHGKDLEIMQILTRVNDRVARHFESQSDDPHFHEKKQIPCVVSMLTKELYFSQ
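Detection: p-Nitroaniline absorbance at 405 nm, read at 0 and 120 min; system: Uncleavable procaspase-7 mutant enzyme; evaluation: % activation from two-timepoint absorbance difference, scaled to controls; times: 1 h enzyme–compound preincubation and 2 h substrate reaction, both 25 °C; buffer or medium: Zinc-free HEPES pH 7.4 with 300 mM NaCl, 0.01% Triton X-100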
PHOSPHO1 block: inhibitors of human PHOSPHO1 phosphatase; Q8TCT1; recombinant PHOSPHO1, absorbance phosphatase assay; inhibition, % at 13.3 µM; AID 1565; actives 1.1% (n = 290,000); in the data active means inhibition above about 60%
proCasp3 act: activators of human procaspase-3; P42574; recombinant procaspase-3 D3A, Ac-DEVD-pNA absorbance 405 nm; activation, % at 8.5 µM; actives 0.11% (n = 330,000);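 active means activation above the mean of all tested compounds plus 3 SD, cut at about 21% in these data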;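 further: 0% = DMSO alone and 100% = DMSO wells spiked with extra 5 µM PC-3 D3A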
Target sequence (P42574 whole entry D9A/D28A/D175A): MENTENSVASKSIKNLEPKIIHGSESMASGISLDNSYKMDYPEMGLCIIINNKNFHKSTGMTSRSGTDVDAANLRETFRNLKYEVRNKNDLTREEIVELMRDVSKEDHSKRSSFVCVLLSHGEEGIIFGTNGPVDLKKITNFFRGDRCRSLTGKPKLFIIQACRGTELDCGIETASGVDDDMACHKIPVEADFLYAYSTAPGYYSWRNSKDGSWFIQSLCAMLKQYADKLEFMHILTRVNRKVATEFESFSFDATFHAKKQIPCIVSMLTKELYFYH
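Assay system: Autoprocessing-dead procaspase-3 D3A mutant enzyme; also added: Ac-DEVD-pNA; doses: one concentration, 8.5 µM nominal, 0.8% DMSO; times: 1 h compound preincubation, 2 h substrate hydrolysis at 25 °C; technique: 405 nm absorbance of p-nitroaniline, reads at 0 and 120 min; measure: % activation between DMSO and enzyme-spiked controls; repeats: single replicate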
UBC13 polyUb: inhibitors of human UBC13 polyubiquitin chain formation. P61088. TR-FRET. inhibition, % at 20 µM. actives 0.47% (n = 330,000); in the data active means inhibition above about 45%, passing the limit was not always enough; inconclusive means no clear call, values can overlap the other calls
IDE cell inh: inhibits human insulin-degrading enzyme in HEK cells; P14735; FAbetaB cleavage, fluorescence polarization; inhibition, % at 5.59 µM; actives 0.41% (n = 320,000);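 active means percent inhibition above the average of all tested compounds plus 3 SD, set per screening campaign, cut at about 16% in these data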;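 further: IDE supplied by intact live HEK cells; FP after avidin binding of uncleaved biotin substrate so inhibition keeps polarization high; 0% = DMSO wells and 100% = 60 µM reference IDE inhibitor Ii1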
IDE act: IDE (human) activation, cell-based. HEK cells, FAbeta-B cleavage, fluorescence polarization; 0% vehicle, 100% cell-free pure enzyme wells. actives 0.073% (n = 340,000). activation, % at 5.96 µM. P14735;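 active means activation above the mean of all tested compounds plus 3 SD, set per screening campaign, cut at about 17% in these data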
Casp3 counter: inhibits human caspase-3 in UBC13 counter-screen. actives 4% (n = 1,400). shares compounds with UBC13 polyUb. Recombinant caspase-3, Caspase-Glo 3/7 luminescence, 60 min. AID 488856. inhibition, % at 20 µM;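 active means mean inhibition across replicates above about 26%, limit read from the data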;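 further: plate controls were DMSO with caspase-3 for no effect and DMSO wells lacking enzyme for full effect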
UBC13 conf: human UBC13 polyubiquitin inhibition, confirmed | UBC13 polyubiquitination, TR-FRET, biochemical | actives 68% (n = 1,400) | inhibition, % at 10 µM | shares compounds with UBC13 polyUb; in the data active means inhibition above about 45%; inconclusive means no clear call, values can overlap the other calls
Numbers without * were called inactive; ? = inconclusive; · = not tested or not shown. Most compounds without a hit are left out; they make up all but 1.9% or so of the library.

SMILES	procasp7 counter	PHOSPHO1 block	proCasp3 act	UBC13 polyUb	IDE cell inh	IDE act	Casp3 counter	UBC13 conf
O=C(CSc1nc2ccccc2[nH]1)Nc1nc(-c2cccc(Br)c2)cs1	0	-22	-1	15	-1	2	·	·
CC(=O)Nc1ccc(OCC(=O)Nc2ccc(Cl)c(S(=O)(=O)N3CCOCC3)c2)cc1	4	·	3	-12	2	·	·	·
O=C(O)C(C1CCCCC1)C1(O)CCCC1 (stereo unspecified)	·	·	·	·	·	4	·	·
Oc1[nH]c2ccccc2c1N=NC(=S)NCC1CCCO1 (stereo unspecified)	2	3	2	98*	4	1	2	102*
COc1ccc(C[C@H]2CN3C(=NC[C@@H]3Cc3ccc(O)cc3)N2CCNC(=O)c2ccc(C)c(Br)c2)cc1	13	18	1	74*	5	6	0	56*
Cn1c(-c2ccccc2)cnc1SCC(=O)N1CCCc2ccccc21	-5	-24	1	-6	-4	5	·	·
COc1ccc(C)cc1Nc1n[n+](-c2ccccc2)c(-c2c(Cl)cccc2Cl)s1	-7	-7	0	26	-6	·	·	·
O=C(O)c1ccc(/C=N/Nc2nc3ccccc3[nH]2)cc1	6	4	-3	-5	-1	-3	·	·
CCNC(=O)CN(c1ccc(Oc2ccccc2)cc1)S(=O)(=O)c1ccccc1	8	33	-2	-1	3	1	·	·
COc1ccc(C)cc1NC(=O)c1cc(S(=O)(=O)N2CCCCC2)ccc1N1CCOCC1	-10	·	1	65*	-5	3	-3	51*
O=c1c2ccccc2nnn1Cc1cccc2ccccc12	-1	37	6	1	2	-5	·	·
C#CCOCCOCCOCCNc1nc(N2CCN(C(=O)[C@H]([C@@H](C)CC)n3cc([C@@H](N)Cc4ccc(O)cc4)nn3)CC2)nc(N2CCN(C(=O)[C@H](CCCCN)n3cc([C@@H](N)C(C)CC)nn3)CC2)n1 (stereo partly specified)	3	36	1	67*	1	-2	-4	50*
COc1ccc(-c2nnc(SCC(=O)Nc3cc(F)ccc3C)o2)cc1	6	7	-1	47*	-4	5	-1	35
O=C(Nc1cccc(F)c1)c1cc(S(=O)(=O)NCCC2=CCCCC2)ccc1F	8	-1	-2	48*	0	1	-2	30
C#CCOCCOCCOCCNc1nc(N2CCN(C(=O)[C@H](CCCCN)n3cc(CN)nn3)CC2)nc(N2CCN(C(=O)[C@H](CCCN=C(N)N)n3cc(C(N)[C@H](C)CC)nn3)CC2)n1 (stereo partly specified)	5	·	-1	92*	-2	3	2	103*
CC1=N/C(=C\c2ccc([N+](=O)[O-])cc2)C(=O)N1c1ccc(F)cc1F	10	35	-4	-15	-1	-2	·	·
Cc1ccc(NC(=S)NCc2cccs2)cc1	-1	15	4	52*	-3	7	2	6
Cc1coc2cc3oc(=O)c(Cc4ccccc4)c(C)c3cc12	2	-4	3	3	6	0	·	·
COc1ccccc1Nc1ccc(C(=O)NCc2cccs2)cn1	7	41	2	2	-1	-3	·	·
NC(=S)N=Nc1c(O)n(Cc2ccc(F)cc2)c2ccccc12	-7	-1	1	73*	2	-1	-1	75*
CCO[C@H]1OC(C(=O)N2CCOCC2)=C[C@@H](c2coc3ccccc3c2=O)[C@@H]1CCCO	4	52	6	6	5	0	·	·
COc1ccc(-c2csc(NC(C)c3nc4cc(C(=O)NCCCO)ccc4n3Cc3ccc(C)cc3)n2)cc1 (stereo unspecified)	-8	·	-4	53*	0	-1	-3	23
CN1CCN(CCCNC(=O)c2cn(C3CCCCC3)c(=O)c3c2c2ccccc2n3C)CC1	3	5	-4	64*	5	0	-4	64*
C#CCOCCOCCOCCNc1nc(N2CCN(C(=O)[C@H](CCCN=C(N)N)n3cc(C(N)[C@H](C)CC)nn3)CC2)nc(N2CCN(C(=O)[C@H](CCCN=C(N)N)n3cc(C(N)[C@@H](C)CC)nn3)CC2)n1 (stereo partly specified)	1	·	-1	74*	-4	3	-1	56*
COc1ccc(/C=C(/C(=O)c2ccc(Cl)cc2Cl)n2cncn2)cc1	-1	7	-1	6	0	5	·	·
SMILES	procasp7 counter	PHOSPHO1 block	proCasp3 act	UBC13 polyUb	IDE cell inh	IDE act	Casp3 counter	UBC13 conf
CCCN(Cc1nc2cc(Cl)ccc2c(=O)[nH]1)C(=O)c1ccc(S(=O)(=O)N2CCCC2)cc1	8	·	1	6	-2	5	·	·
CCCCOc1ccc(C(=O)NNC(=O)c2cnccn2)cc1OC	-2	·	6	64*	-3	-3	-3	24
O=C1N=C(N2CCN(c3ccccc3)CC2)S/C1=C/c1cccs1	1	4	3	-5	1	-1	·	·
CN1CCN(c2ccc(S(=O)(=O)N3CCCCC3)cc2NC(=O)c2ccc3ccccc3c2)CC1	2	22	5	46*	6	4	-6	52*
Cc1nn(CC(=O)NCCCN2CCC(Cc3ccccc3)CC2)c(=O)c2cc(-c3ccccc3)nn12	10	44	-1	93*	0	-1	2	112*
CCc1ccc(Nc2n[n+](-c3ccccc3)c(-c3c(Cl)cccc3Cl)s2)cc1	-1	36	0	46*	0	4	-3	32
COc1ccc(NC(=O)c2ccc(-c3ccc(-c4noc(C)n4)cc3C)cc2)cc1N1CCN(C)CC1	-2	·	6	78*	0	6	-4	45
CCCCCCCCCCC[N+](C)(C)CC/C=C1/c2ccccc2Sc2ccc(Cl)cc21	1	14	-7	106*	-9	11	3	118*
CC(C)c1ccc(NC(=O)C[n+]2ccn(C3=C([O-])c4ccccc4C3=O)c2)cc1	2	9	4	56*	9	0	-4	47*
CCOC(=O)c1cc(-c2ccc(OC)cc2)nc2c1c(C)nn2CCC#N	15	3	-2	53*	4	7	0	?
CC(=O)Nc1ccc(OS(=O)(=O)c2ccc([N+](=O)[O-])cc2)cc1	-2	48	5	-3	2	-1	·	·
Cc1nn(CC(=O)NCCCN2CCN(Cc3ccccc3)CC2)c(=O)c2cc(-c3ccccc3)nn12	3	40	10	24	4	6	·	·
CCOC(=O)C1=C(c2ccccc2)NC(N)=NC1c1ccc(OCc2ccc(C(=O)OC)cc2)cc1 (stereo unspecified)	7	27	-3	55*	-1	17	-4	92*
O=c1c(C(c2ccc(O)cc2)c2c(O)nc3n(c2=O)CCS3)c(O)nc2n1CCS2	1	40	1	-1	8	0	·	·
